Bioassay records (PubChem)
CHOP inh: CHOP inhibition in unfolded protein response. CHO-K1 CHOP-promoter luciferase, tunicamycin-induced, 15-18 h. inhibition, % at 10 µM. 3.8% of 220,000 active. AID 2732;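 active means compounds that reduced the stress-induced luciferase reporter signal by more than about 70% of percent inhibition, limit read from the data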;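 further: 0% = tunicamycin plus vehicle and 100% = wells without tunicamycin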
GRIN3A LBD mod: modulates the human NR3A ligand-binding domain; NR3A LBD differential scanning fluorimetry, Tm shift; 0% = protein alone, 100% = glycine-bound protein; Tm shift relative to glycine control, % at 25 µM; 2.5% of 340,000 active;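 active means melting temperature shift of at least 10% of the positive control shift, at one fixed dose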
PREPL inhibitor: inhibits the human prolyl oligopeptidase-like enzyme. recombinant PREPL, fluorescence polarization activity-based probe. inhibition, % at 5.96 µM. 0.68% of 320,000 active; in the data active means inhibition above about 43%;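 further: 0% = enzyme with DMSO and 100% = wells lacking enzyme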
Target sequence (Q4J6C6 whole entry, looked up): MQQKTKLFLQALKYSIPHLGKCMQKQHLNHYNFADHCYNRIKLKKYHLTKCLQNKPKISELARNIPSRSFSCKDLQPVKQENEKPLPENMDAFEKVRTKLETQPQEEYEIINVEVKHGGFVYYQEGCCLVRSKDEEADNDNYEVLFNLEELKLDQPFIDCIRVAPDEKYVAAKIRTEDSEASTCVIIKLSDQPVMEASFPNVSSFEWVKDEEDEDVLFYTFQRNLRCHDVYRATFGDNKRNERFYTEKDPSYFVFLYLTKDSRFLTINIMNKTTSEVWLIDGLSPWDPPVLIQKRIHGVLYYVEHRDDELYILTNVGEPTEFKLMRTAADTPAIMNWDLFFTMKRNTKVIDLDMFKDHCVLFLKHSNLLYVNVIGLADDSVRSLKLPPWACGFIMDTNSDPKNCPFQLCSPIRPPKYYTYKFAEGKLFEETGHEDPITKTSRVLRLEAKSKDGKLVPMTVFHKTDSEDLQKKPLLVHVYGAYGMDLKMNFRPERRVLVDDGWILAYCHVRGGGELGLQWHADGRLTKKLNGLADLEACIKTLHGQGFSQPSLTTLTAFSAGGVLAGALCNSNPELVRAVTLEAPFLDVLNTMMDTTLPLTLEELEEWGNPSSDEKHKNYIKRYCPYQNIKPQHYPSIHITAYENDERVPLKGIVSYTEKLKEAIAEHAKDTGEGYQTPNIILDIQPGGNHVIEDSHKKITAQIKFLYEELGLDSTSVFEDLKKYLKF
Beta apoptosis: beta cell apoptosis inhibition | INS-1E cytokine-induced death, ATP luminescence, 48 h; percent of positive-control rescue, neutral wells zero | protection from apoptosis, % (no concentration beside the values) | 0.8% of 300,000 active | AID 435005;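 active means Every replicate reaches about 75%, or at least half do and their mean reaches it too, limit read from the data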;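 further: 0% = cytokine-treated negative control wells and 100% = positive control rescue; higher means more ATP so stronger rescue from cytokine killing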
T cruzi repl: T. cruzi replication inhibition | inhibition, % (concentration not given with the values) | T. cruzi beta-gal in NIH3T3, luminescence, 90 h | 1.4% of 300,000 active;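 active means mean inhibition across valid replicates above about 55%, limit read from the data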;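 further: signal also drops with host cell toxicity which is not excluded here; 0% = plate median of DMSO wells and 100% = zero luminescence signal; higher percent means less beta-gal luminescence so fewer parasites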
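Assay system: NIH/3T3 host cells with β-galactosidase reporter T. cruzi; input: 5,000 host fibroblasts per well; compound: single 50 nL compound addition per well in DMSO; timing: ≥90 h infection period, 3 h prior cell attachment; measured by: GalScreen β-gal luminescence, detergent lysis, 60 min; evaluation: percent inhibition of parasite-derived β-gal signal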
CSC inhib: blocks cancer stem cells | inhibition, % at 7.5 µM | 1.1% of 300,000 active | cancer stem cell-like cells viability, luminescence; in the data active means inhibition above about 75%; tested in HMLE shEcad cells
Numbers without * were called inactive; nt = no result shown. An excerpt weighted towards active compounds, which were near 6.7% of everything screened.

SMILES	CHOP inh	GRIN3A LBD mod	PREPL inhibitor	Beta apoptosis	T cruzi repl	CSC inhib
Cc1cc2c(cc1C)C(=O)C(Br)=C(N)C2=O	nt	0	nt	nt	nt	nt
CCC(C)[C@H](NC(=O)N1CCN(c2cccc(C(F)(F)F)c2)CC1)C(=O)OC (some centres not stated)	81*	5	10	-3	24	-3
O=[N+]([O-])c1cnc(Sc2ccncn2)s1	107*	2	9	109*	19	107*
O=S(=O)(c1cccc(C(F)(F)F)c1)N1CCC(c2cc(-c3cccc4ccccc34)n[nH]2)CC1	56	-2	21	nt	51	71
CCOc1cc(/C=N/Nc2cc(C)nc(-n3nc(C)cc3C)n2)ccc1O	-48	2	-1	99*	30	25
COc1ccc(NS(=O)(=O)c2cc(NC(=O)/C=C/c3cccs3)ccc2N2CCOCC2)cc1	24	30*	8	14	38	23
O=C(O)CCNC(=O)/C(=C/C=C/c1ccccc1)NC(=O)c1ccccc1	74*	0	3	-7	-9	-8
O=C(CSc1nc(-c2ccccc2)cc(C(F)(F)F)n1)NCc1ccco1	12	0	1	-6	11	-4
CC(=O)c1cccc(NC(=S)NCCc2ccc(Cl)cc2)c1	7	15*	-10	-2	-8	-5
O=C1CC(c2ccccc2)CC(O)=C1C=Nc1ccc(Cl)cc1 (configuration not stated)	83*	-1	2	8	-25	23
Cc1cccc([N+](=O)[O-])c1NC(=O)CSc1nnc2ccccn12	nt	-2	2	-2	nt	-9
CC(C)CN1C(=S)SC(C)(C)C1n1oc(=O)n(-c2ccccc2)c1=O (configuration not stated)	4	-4	0	10	11	6
COC(=O)c1ccccc1NC(=O)c1cc(-c2cccs2)on1	75*	-1	9	24	-10	3
Cc1ccc(N2NC(=O)/C(=C\c3cc4c(cc3[N+](=O)[O-])OCO4)C2=O)cc1C	-32	-14	18	3	7	88*
CCOc1ccc2nc(NC(=O)C3CCN(c4cnccn4)CC3)sc2c1	24	-7	-1	1	61*	67
Cc1cc(NC(=O)CSCC(=O)OCc2nnc(-c3ccc(F)cc3)o2)no1	nt	1	1	-3	nt	-13
COC(=O)CCN1CCC2CC1c1cc(Cl)ccc12 (configuration not stated)	nt	-3	nt	nt	nt	nt
NC(=O)CC(NC(=O)Cc1ccc(Br)cc1)c1ccc(N2CCCCCCC2)c([N+](=O)[O-])c1 (configuration not stated)	nt	-18	8	-15	18	-6
N=c1n(Cc2ccccc2)c2ccccc2n1Cc1ccccc1	14	1	-15	13	-6	nt
CS(=O)(=O)N(Cc1ccc(C(=O)NN=C2CCCCCC2)cc1)c1ccccc1	-6	13*	-12	-6	2	-7
COc1cccc(CN2CCN(CCCc3ccccc3)C(CCO)C2)c1O (configuration not stated)	nt	-7	-3	nt	1	-2
COc1ccc(/C(O)=C2/C(=O)C(=O)N(c3ccccn3)C2c2ccc(F)cc2)cc1 (configuration not stated)	nt	0	nt	-2	-1	3
C[C@@H]1C(=O)NC2=Nc3cccc(Cl)c3CN21	-17	nt	nt	nt	nt	nt
CCOc1ccccc1-c1nc(-c2ccc(NC(=O)Cc3ccc(OC)cc3)cc2)no1	19	8	-24	15	19	16
CCc1nn(CC(=O)NCCC2=CCCCC2)c(=O)c2cc3cc(F)ccc3n12	nt	1	1	0	5	10
SMILES	CHOP inh	GRIN3A LBD mod	PREPL inhibitor	Beta apoptosis	T cruzi repl	CSC inhib
Cc1[nH]c2ccc(C(=O)OCC(=O)NC3(C#N)CCCCC3)cc2c1C	nt	-5	7	1	-14	-3
Cc1cc(C(=O)CN2CCC(C)CC2)c(C)n1-c1ccccc1F	23	9	-11	5	57*	-7
O=C(OC1C2CCC1C1CN(CCc3ccccc3)CC12)c1ccccc1 (configuration not stated)	34	-10	14	34	44	0
CCOc1ccc(OCCOCCOc2ccccc2Cl)cc1	35	18*	12	1	-11	19
CCCCCCOc1ccc(OC(=O)c2ccncc2)cc1	34	5	-4	4	29	95*
CC(=O)Nc1nc(C)c(-c2csc(Nc3cccc([N+](=O)[O-])c3)n2)s1	95*	1	22	13	55*	1
O=C(Cc1cccs1)Nc1ccc(-c2nnc(-c3ccco3)o2)cc1	4	-2	-2	15	-20	-12
Cc1nn(-c2ccc(Cl)cc2)c(N)c1C(O)(CSc1nccn1C)C(F)(F)F (configuration not stated)	39	-4	4	6	nt	13
COc1cccc(NC(=O)c2ccc(NS(=O)(=O)c3cccs3)cc2)c1	nt	-3	nt	nt	nt	nt
Cc1ccc(C(C)C)cc1NC(=O)Nc1ccc([N+](=O)[O-])cc1	106*	25*	2	121*	51	89*
O=C(/C=C/c1cccc([N+](=O)[O-])c1)NCCSCc1ccc(Cl)cc1	32	5	5	1	17	5
CCCCN(C(=O)c1cc2c(s1)CCC2)c1c(N)n(CCCC)c(=O)[nH]c1=O	nt	-3	0	-13	-2	-9
CCC(C)NCCOCCOc1ccc(Cl)c2ccccc12 (configuration not stated)	23	0	-34	14	55*	nt
Cc1cccc2c1NC(=O)C2(c1ccc(O)cc1)c1ccc(O)cc1	21	-4	-8	-1	23	nt
COc1ccc(NC(=S)N2CCC(N(C)CC3CCCO3)CC2)cc1Cl (configuration not stated)	16	1	-3	7	4	34
CCCCN(CCCC)c1ncnc2nc[nH]c12	54	-1	9	-21	5	nt
FC(F)(F)c1nc(-c2ccncc2)ncc1-c1nnnn1-c1ccccc1	29	2	7	5	0	-2
Cn1c(NC(=O)/C=C/c2ccccc2)cc(=O)n(C)c1=O	-15	-2	-9	-1	-13	-14
Cc1ccc(-c2nc(CS(=O)(=O)CC(=O)Nc3cc(F)ccc3F)c(C)o2)cc1	nt	2	-40	5	2	nt
COc1cc(C)ccc1OCCOc1c(C)cc(Cl)cc1Cl	42	10*	-3	-4	7	6
O=C(O)c1cc(-c2ccc(O)cc2)on1	2	-1	-7	0	-10	-5
CC(C)C1C(c2ccccc2)N(C)C(c2ccccc2)CC1(O)c1ccccc1 (configuration not stated)	73*	-8	-7	45	58*	131*
O=C(Nc1ccc(OC(F)(F)F)cc1)Nc1cccc([N+](=O)[O-])c1	106*	13*	22	102*	47	nt
O=C(O)CC(CC(=O)NCC(O)c1ccccc1)c1ccccc1 (configuration not stated)	nt	-2	-9	nt	1	nt
CC(=O)c1ccccc1OCc1ccc(S(=O)(=O)Cc2ccccc2)cc1	nt	4	-18	nt	14	nt
O=C(Nc1cccc(F)c1)C1CCCN(c2cnccn2)C1 (configuration not stated)	nt	2	2	nt	30	nt
CCOC(=O)c1cc2cc(OCc3ccccc3)ccc2nc1C	nt	1	-11	-1	25	19
